Assay results as given in ChEMBL document CHEMBL4411313, “Substrate-Specific Inhibition Constants for Phospholipase A2 Acting on Unique Phospholipid Substrates in Mixed Micelles and Membranes Using Lipidomics” (J Med Chem, 2019).

Tests used:
[1] = target: T1, 85/88 kDa calcium-independent phospholipase A2 (Homo sapiens) (UniProt O60733); assay: (§1) Inhibition of human recombinant calcium-independent PLA2 using PAPC as substrate assessed as reduction in 16:0 LPC formation after 30 mins by HPLC-MS analysis
T1 sequence (whole entry): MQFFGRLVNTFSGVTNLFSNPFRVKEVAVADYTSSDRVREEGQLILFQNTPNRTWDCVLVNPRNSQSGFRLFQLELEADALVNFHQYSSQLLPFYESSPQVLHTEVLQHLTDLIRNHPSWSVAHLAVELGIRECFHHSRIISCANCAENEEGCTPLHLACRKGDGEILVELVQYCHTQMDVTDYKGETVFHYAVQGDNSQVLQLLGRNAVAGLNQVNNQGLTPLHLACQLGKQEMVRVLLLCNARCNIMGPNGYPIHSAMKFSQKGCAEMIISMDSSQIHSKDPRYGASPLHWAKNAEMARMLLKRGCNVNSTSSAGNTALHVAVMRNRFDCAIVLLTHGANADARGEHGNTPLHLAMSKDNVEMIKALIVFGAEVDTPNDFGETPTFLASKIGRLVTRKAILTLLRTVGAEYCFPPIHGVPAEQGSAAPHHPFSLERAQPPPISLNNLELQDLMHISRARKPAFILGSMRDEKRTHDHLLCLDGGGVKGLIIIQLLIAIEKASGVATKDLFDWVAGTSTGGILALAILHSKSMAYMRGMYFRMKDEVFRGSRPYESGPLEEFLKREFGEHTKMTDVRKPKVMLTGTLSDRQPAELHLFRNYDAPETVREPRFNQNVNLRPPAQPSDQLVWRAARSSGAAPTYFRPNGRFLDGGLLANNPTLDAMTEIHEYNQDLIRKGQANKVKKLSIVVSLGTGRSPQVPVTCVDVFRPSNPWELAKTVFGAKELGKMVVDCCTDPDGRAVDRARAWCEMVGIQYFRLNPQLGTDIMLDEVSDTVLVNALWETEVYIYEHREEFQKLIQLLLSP
How it was run: (§2)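 Human recombinant group VIA iPLA2 acted on 100 µM single phospholipid (PAPC or PLPC) in 400 µM C12E8 mixed micelles. Buffer was 100 mM HEPES pH 7.5, 2 mM ATP and 4 mM DTT; incubation 30 min at 40 °C. 16:0 LPC was read by HILIC-MRM in positive ion mode; free AA or LA by C18 LC-MS in negative ion mode.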

[2] = target: T2, 85/88 kDa calcium-independent phospholipase A2 (Homo sapiens, UniProt O60733); assay: as §1; how it was run: as §2
T2 sequence (O60733 whole entry): T1 sequence (whole entry)

[3] = target: T2, 85/88 kDa calcium-independent phospholipase A2; assay: Inhibition of human recombinant calcium-independent PLA2 using PAPC as substrate assessed as reduction in free AA formation after 30 mins by HPLC-MS analysis; how it was run: as §2
[4] = target: T1, 85/88 kDa calcium-independent phospholipase A2 (Homo sapiens); assay: (§3) Inhibition of human recombinant calcium-independent PLA2 using PAPC as substrate assessed as reduction in free [14C]-AA formation after 30 mins by scintillation counting
How it was run: (§4)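 Radioactive format: iPLA2 hydrolysed PAPC/C12E8 mixed micelles traced with 1-palmitoyl-2-(1-[14C]arachidonoyl) PC. Released [14C]-AA was measured by scintillation counting. Percent inhibition was plotted against log mole fraction or log concentration to derive X1(50) and IC50.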

[5] = target: T2, 85/88 kDa calcium-independent phospholipase A2; assay: as §3; how it was run: as §4
[6] = target: T2, 85/88 kDa calcium-independent phospholipase A2; assay: Inhibition of human recombinant calcium-independent PLA2 using PAPS as substrate assessed as reduction in […] after 30 mins in presence of equal molar mixture of PAPA/PAPC/PAPE/PAPG/PAPS/PLPC by HPLC-MS analysis
[7] = target: T1, 85/88 kDa calcium-independent phospholipase A2 (Homo sapiens); assay: (§5) Inhibition of human recombinant calcium-independent PLA2 using PAPE as substrate assessed as assessed as reduction in free AA formation after 30 mins in presence of equal molar mixture of PAPA/PAPC/PAPE/PAPG/PAPS/PLPC by HPLC-MS analysis
How it was run: (§6)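 The iPLA2 substrate was an equimolar mixture of PAPA, PAPC, PAPE, PAPG and PAPS (100 µM total) with 400 µM C12E8. Buffer was 100 mM HEPES pH 7.5, 2 mM ATP and 4 mM DTT; 30 min at 40 °C. Each 16:0 lysophospholipid was quantified in positive ion mode; free AA, common to all five substrates, in negative ion mode.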

[8] = target: T2, 85/88 kDa calcium-independent phospholipase A2; assay: as §5; how it was run: as §6
[9] = target: T2, 85/88 kDa calcium-independent phospholipase A2; assay: Inhibition of human recombinant calcium-independent PLA2 using PAPE as substrate assessed as reduction in […] after 30 mins in presence of equal molar mixture of PAPA/PAPC/PAPE/PAPG/PAPS/PLPC by HPLC-MS analysis
[10] = target: T2, 85/88 kDa calcium-independent phospholipase A2; assay: Inhibition of human recombinant calcium-independent PLA2 using PLPC as substrate assessed as reduction in 16:0 LPC formation after 30 mins by HPLC-MS analysis; how it was run: as §2
[11] = target: T2, 85/88 kDa calcium-independent phospholipase A2; assay: (§7) Inhibition of human recombinant calcium-independent PLA2 using PAPA as substrate assessed as reduction in […] after 30 mins by HPLC-MS analysis
[12] = target: T1, 85/88 kDa calcium-independent phospholipase A2 (Homo sapiens); assay: (§8) Inhibition of human recombinant iPLA2 assessed as reduction in 16:0 LPC formation after 30 mins by HPLC-MS analysis; how it was run: as §2
[13] = target: T2, 85/88 kDa calcium-independent phospholipase A2; assay: as §8; how it was run: as §2
[14] = target: T1, 85/88 kDa calcium-independent phospholipase A2 (Homo sapiens); assay: (§9) Inhibition of human recombinant calcium-independent PLA2 using PAPG as substrate assessed as reduction in 16:0 […] formation after 30 mins in presence of equal molar mixture of PAPA/PAPC/PAPE/PAPG/PAPS/PLPC by HPLC-MS analysis
[15] = target: T2, 85/88 kDa calcium-independent phospholipase A2; assay: as §9
[16] = target: T1, 85/88 kDa calcium-independent phospholipase A2 (Homo sapiens); assay: Inhibition of human recombinant calcium-independent PLA2 using PAPA as substrate assessed as reduction in 16:0 LPA formation after 30 mins in presence of equal molar mixture of PAPA/PAPC/PAPE/PAPG/PAPS/PLPC by HPLC-MS analysis; how it was run: as §6
[17] = target: T1, 85/88 kDa calcium-independent phospholipase A2 (Homo sapiens); assay: Inhibition of human recombinant calcium-independent PLA2 using PAPE as substrate assessed as reduction in 16:0 LPE formation after 30 mins in presence of equal molar mixture of PAPA/PAPC/PAPE/PAPG/PAPS/PLPC by HPLC-MS analysis; how it was run: as §6
[18] = target: T1, 85/88 kDa calcium-independent phospholipase A2 (Homo sapiens); assay: (§10) Inhibition of human recombinant iPLA2 assessed as reduction in free FA formation after 30 mins by HPLC-MS analysis; how it was run: as §2
[19] = target: T2, 85/88 kDa calcium-independent phospholipase A2; assay: as §10; how it was run: as §2
[20] = target: T2, 85/88 kDa calcium-independent phospholipase A2; assay: Inhibition of human recombinant calcium-independent PLA2 using PLPC as substrate assessed as reduction in free LA formation after 30 mins by HPLC-MS analysis
[21] = target: 85/88 kDa calcium-independent phospholipase A2 (Homo sapiens) (UniProt O60733); assay: Inhibition of human recombinant calcium-independent PLA2 using PAPS as substrate assessed as reduction in 16:0 LPS formation after 30 mins in presence of equal molar mixture of PAPA/PAPC/PAPE/PAPG/PAPS/PLPC by HPLC-MS analysis
[22] = target: T3, Secretory phospholipase A2 (Homo sapiens) (UniProt Q5R387+Q9NZK7+P14555+Q9BZM2+Q9UNK4+P39877+O15496+P04054+Q9NZ20+Q9BZM1+Q9BX93)
[23] = target: T3, Secretory phospholipase A2 (Homo sapiens); remark: listed apart in the source
[24] = target: T3, Secretory phospholipase A2 (Homo sapiens); remark: listed apart in the source
[25] = target: T1, 85/88 kDa calcium-independent phospholipase A2 (Homo sapiens); assay: as §7
[26] = target: T4, Cytosolic phospholipase A2 (Homo sapiens) (UniProt P47712); assay: Inhibition of human recombinant cPLA2 assessed as reduction in 16:0 LPC formation after 30 mins by HPLC-MS analysis
T4 sequence (whole entry): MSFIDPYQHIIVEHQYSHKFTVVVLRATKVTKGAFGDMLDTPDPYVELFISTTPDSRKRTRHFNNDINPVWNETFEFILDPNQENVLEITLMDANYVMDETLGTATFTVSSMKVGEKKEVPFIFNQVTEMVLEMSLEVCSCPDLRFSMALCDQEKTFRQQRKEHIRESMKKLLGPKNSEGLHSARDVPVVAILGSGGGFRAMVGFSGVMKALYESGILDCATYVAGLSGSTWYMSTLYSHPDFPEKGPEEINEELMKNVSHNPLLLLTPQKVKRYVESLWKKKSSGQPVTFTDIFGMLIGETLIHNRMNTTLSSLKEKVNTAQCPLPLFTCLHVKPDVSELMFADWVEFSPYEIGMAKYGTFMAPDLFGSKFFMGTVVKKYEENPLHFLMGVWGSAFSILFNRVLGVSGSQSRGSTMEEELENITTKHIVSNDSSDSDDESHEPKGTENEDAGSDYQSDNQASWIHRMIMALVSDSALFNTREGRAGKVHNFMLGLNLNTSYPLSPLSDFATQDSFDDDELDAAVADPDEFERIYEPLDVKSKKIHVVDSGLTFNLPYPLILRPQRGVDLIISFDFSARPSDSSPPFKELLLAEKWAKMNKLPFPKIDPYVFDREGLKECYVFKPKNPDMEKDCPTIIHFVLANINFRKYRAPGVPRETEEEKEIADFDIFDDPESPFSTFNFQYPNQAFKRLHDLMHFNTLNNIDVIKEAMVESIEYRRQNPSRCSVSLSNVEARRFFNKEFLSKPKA
How it was run: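 Human recombinant group IVA cPLA2 in mixed micelles with 97 µM PAPC plus 3 µM PI(4,5)P2 (100 µM total phospholipid) and 400 µM C12E8. Buffer was 100 mM HEPES pH 7.5, 90 µM CaCl2 and 2 mM DTT; incubation 30 min at 40 °C. 16:0 LPC was read by HILIC-MRM (positive ion) and free AA by C18 LC-MS (negative ion).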

[27] = target: Cytosolic phospholipase A2 (Homo sapiens) (UniProt P47712); assay: Inhibition of human recombinant cytosolic PLA2 using PAPA as substrate assessed as reduction in free FA formation after 30 mins in presence of equal molar mixture of PAPA/PAPC/PAPE/PAPG/PAPS/PLPC by HPLC-MS analysis

With `CCCCCCCCSCC(=O)C(F)(F)F` the XI50 (mole fraction) [1] was 8e-05, the IC50 [2] was 54 nM and the IC50 [3] was 49 nM. It also gave an XI50 (mole fraction) [4] of 9e-05, an IC50 [5] of 48 nM and an IC50 [6] of 46 nM. For the same compound, the XI50 (mole fraction) [7] was 7e-05, the IC50 [8] was 50 nM and the IC50 [9] was 63 nM. For the same compound, the IC50 [10] was 83 nM, the IC50 [11] was 160 nM and the XI50 (mole fraction) [12] was 8e-05. The IC50 [13] was 55 nM, the XI50 (mole fraction) [14] was 6e-05 and the IC50 [15] was 48 nM. For the same compound, the XI50 (mole fraction) [16] was 0.0002, the XI50 (mole fraction) [17] was 9e-05 and the XI50 (mole fraction) [18] was 7e-05. For the same compound, the IC50 [19] was 48 nM, the IC50 [20] was 67 nM and the XI50 [21] was 0.05 nM.

`CCc1c(C(=O)C(N)=O)c2c(OCC(=O)O)cccc2n1Cc1ccccc1` showed an XI50 (mole fraction) [7] of 0.0008, an XI50 (mole fraction) [14] of 0.0031 to 0.026 and an XI50 [22] of 0.17 nM. For the same compound, the XI50 [23] was 0.19 nM and the XI50 [24] was 0.9 nM.

Work on `O=C1NC(=O)C(=Cc2ccc(C(=O)NC[C@@H]3C[C@@H](SC(c4ccccc4)(c4ccccc4)c4ccccc4)CN3C(=O)c3ccccc3C(=O)c3ccc(F)cc3F)cc2)S1` yielded an XI50 [25] of 0.13 nM, an XI50 (mole fraction) [26] of 0.0023 and an XI50 [27] of 1.8 nM. For the same compound, the XI50 [21] was 2 nM.
